# Key:
# [1] = target: T1, Prostaglandin E2 receptor EP3 subtype (Homo sapiens, UniProt P43115); assay: Antagonist activity at human EP3 expressed in CHO cells assessed as suppression of sulprostone-induced inhibition of forskolin induced cAMP production measured after 30 mins by HTR-FRET assay; type: functional, cell-based
# T1 sequence (P43115 whole entry): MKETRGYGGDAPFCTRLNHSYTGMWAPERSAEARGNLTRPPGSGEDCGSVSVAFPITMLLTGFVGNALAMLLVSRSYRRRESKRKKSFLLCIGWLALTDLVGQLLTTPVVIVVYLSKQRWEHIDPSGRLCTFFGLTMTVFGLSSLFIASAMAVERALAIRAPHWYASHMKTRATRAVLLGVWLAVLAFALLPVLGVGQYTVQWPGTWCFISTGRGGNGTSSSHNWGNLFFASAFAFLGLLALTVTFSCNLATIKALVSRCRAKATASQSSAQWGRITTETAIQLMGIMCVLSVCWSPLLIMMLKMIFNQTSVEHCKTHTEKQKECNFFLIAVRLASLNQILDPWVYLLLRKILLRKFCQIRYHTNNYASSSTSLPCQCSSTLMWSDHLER
# [2] = target: T1, Prostaglandin E2 receptor EP3 subtype; assay: Displacement of [3H]-PGE2 from human EP3 expressed in Chem-1 cell membranes incubated for 2 hrs by TopCount scintillation plate reader analysis; parameters: species or system Membrane
# [3] = Metabolic stability in human liver microsomes assessed as intrinsic clearance half life; type: ADME, Microsome
# [4] = Metabolic stability in rat liver microsomes assessed as intrinsic clearance half life; type: ADME, Microsome
# [5] = Kinetic solubility of compound in PBS buffer; type: physicochemical; conditions: read-out: Kinetic_solubility
# [6] = Kinetic solubility of compound at pH 2; type: physicochemical; conditions: buffer, read-out: Kinetic_solubility
# [7] = Apparent permeability across apical to basolateral side in dog MDCK cells; type: ADME, cell-based, Canis lupus familiaris
# [8] = Cmax in Sprague-Dawley rat at 10 mg/kg, po measured up to 24 hrs by LC-MS/MS analysis; type: ADME, organism-based; parameters: route oral, dose 10 mg/kg, time <=24; conditions: in vivo
# In short: (§1)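 Sprague-Dawley rats, n = 3 per route, sampled over 24 h. Full PK: iv 2 mg/kg in 20% HPbCD with po 10 mg/kg given either in 0.5% HPMC or in 20% HPbCD, depending on study. Fast PK: po only, 10 mg/kg in 0.5% HPMC.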
# [9] = AUClast in Sprague-Dawley rat at 10 mg/kg, po measured up to 24 hrs by LC-MS/MS analysis; type: ADME, organism-based; parameters: route oral, dose 10 mg/kg, time <=24; conditions: in vivo; in short: as §1
IC50 [1] [nM],Ki [2] [nM],half-life [3] [h],half-life [4] [h],solubility kinetic [5] [µM],solubility kinetic [6] [µM],Papp A→B [7] [×10⁻⁶ cm/s],Cmax [8] [µg/mL],AUC(0-t) at 24 h [9] [µg·h/mL],Structure (SMILES)
–,–,> 3,> 3,35.7,39.4,–,–,–,Cc1cc(C(/C=C2\OC(=O)NC2=O)C(C)C)c(=O)[nH]c1-c1ccc2cccc(F)c2c1 (stereo unspecified)
–,–,1.98,> 3,30.8,3.85,–,–,–,O=C1NC(=O)/C(=C/C(c2ccc(-c3ccc4cccc(F)c4c3)[nH]c2=O)C2CC2)O1 (stereo unspecified)
55,28,2.48,> 3,33.4,27.4,–,–,–,O=C1NC(=O)/C(=C/C2(c3ccc(-c4ccc5cccc(F)c5c4)[nH]c3=O)CC2)O1
–,–,1.09,2.39,–,–,–,–,–,O=C1NC(=O)/C(=C/C(c2ccc(-c3ccc4cccc(F)c4c3)[nH]c2=O)C2CCCCC2)O1 (stereo unspecified)
–,–,1.3,2.96,9.1,0.9,–,–,–,O=C1NC(=O)/C(=C/C(Cc2ccccc2)c2ccc(-c3ccc4cccc(F)c4c3)[nH]c2=O)O1 (stereo unspecified)
–,–,> 3,> 3,26.4,4.62,–,–,–,CC(C)[C@@H](/C=C1\OC(=O)NC1=O)c1ccc(-c2ccc3cccc(F)c3c2)[nH]c1=O
–,–,> 3,> 3,21.5,3.2,–,–,–,CC(C)C(/C=C1\OC(=O)NC1=O)c1cc(Cl)c(-c2ccc3cccc(F)c3c2)[nH]c1=O (stereo unspecified)
–,–,> 3,> 3,33.7,3.68,–,–,–,CCC(CC)C(/C=C1\OC(=O)NC1=O)c1ccc(-c2ccc3cccc(F)c3c2)[nH]c1=O (stereo unspecified)
–,–,0.948,> 3,32.6,13.5,–,58.1,327,CCC(/C=C1\OC(=O)NC1=O)(CC)c1ccc(-c2ccc3cccc(F)c3c2)[nH]c1=O
–,–,> 3,> 3,25.4,10.8,–,–,–,CC(C)[C@H](/C=C1\OC(=O)NC1=O)c1ccc(-c2ccc3cccc(F)c3c2)[nH]c1=O
1300,140,> 3,> 3,–,–,–,–,–,CC(C)/C(=C1/OC(=O)NC1=O)c1ccc(-c2ccc3cccc(F)c3c2)[nH]c1=O
–,–,2.1,> 3,32.8,15.4,–,–,–,O=C1NC(=O)/C(=C/C(c2ccccc2)c2ccc(-c3ccc4cccc(F)c4c3)[nH]c2=O)O1 (stereo unspecified)
–,–,1.89,> 3,36.1,1.66,–,–,–,CC(C)(/C=C1\OC(=O)NC1=O)c1ccc(-c2ccc3cccc(F)c3c2)[nH]c1=O
–,–,1.21,> 3,–,–,–,–,–,O=C1NC(=O)/C(=C/C(c2ccc(-c3ccc4cccc(F)c4c3)[nH]c2=O)C2CCCC2)O1 (stereo unspecified)
–,–,> 3,> 3,24.5,2.55,–,–,–,O=C1NC(=O)/C(=C/C2(c3ccc(-c4ccc5cccc(F)c5c4)[nH]c3=O)CCCC2)O1
610,85,> 3,1.27,27.4,6.9,3.15,–,–,CC(C)[C@@H](c1ccc(-c2ccc3cccc(F)c3c2)[nH]c1=O)[C@@H]1OC(=O)NC1=O (relative stereo)
92,27,> 3,1.93,31.6,5.4,9.14,–,–,CC(C)[C@@H](c1ccc(-c2ccc3cccc(F)c3c2)[nH]c1=O)[C@H]1OC(=O)NC1=O (relative stereo)

# The remaining lines, values behind:
Structure (SMILES),IC50 [1] [nM],Ki [2] [nM],half-life [3] [h],half-life [4] [h],solubility kinetic [5] [µM],solubility kinetic [6] [µM],Papp A→B [7] [×10⁻⁶ cm/s],Cmax [8] [µg/mL],AUC(0-t) at 24 h [9] [µg·h/mL]
CC(C)C1(c2ccc(-c3ccc4ccccc4c3)[nH]c2=O)OC(O)=NC1=O (stereo unspecified),68,–,–,–,–,–,–,–,–
CC(C)/C(=C1\C(=O)NC(=O)N1C)c1ccc(-c2ccc3cccc(F)c3c2)[nH]c1=O,350,85,> 3,> 3,22.5,11.1,6.85,–,–
CCn1ncc2cc(C)c(-c3ccc(C(/C=C4\OC(=O)NC4=O)(CC)CC)c(=O)[nH]3)cc21,> 20000,5700,–,–,–,–,–,–,–
CC(C)C(CC1C(=O)NC(=O)N1C)c1ccc(-c2ccc3cccc(F)c3c2)[nH]c1=O (stereo unspecified),–,–,0.153,< 0.0667,33.6,26.6,17.6,–,–
CC(C)C(/C=C1/C(=O)NC(=O)N1C)c1ccc(-c2ccc3cccc(F)c3c2)[nH]c1=O (stereo unspecified),–,–,> 3,1.08,34.8,8.3,14.1,–,–
CCC(/C=C1\OC(=O)NC1=O)(CC)c1ccc(-c2ccc3cccc(C(C)C)c3c2)[nH]c1=O,–,120,0.758,1.88,–,–,–,–,–
CCn1nc(C)c2ccc(-c3ccc(C(/C=C4\OC(=O)NC4=O)(CC)CC)c(=O)[nH]3)cc21,18000,270,–,–,–,–,–,–,–
CC(C)C(c1ccc(-c2ccc3cccc(F)c3c2)[nH]c1=O)C1SC(=O)NC1=O (stereo unspecified),–,–,1.87,0.76,20.1,11.3,26.3,–,–
CCC(/C=C1\OC(=O)NC1=O)(CC)c1ccc(-c2ccc3c(c2)OC(C)(C)CC3)[nH]c1=O,> 20000,2600,–,–,–,–,–,–,–
CC(C)C(c1ccc(-c2ccc3cccc(F)c3c2)[nH]c1=O)C1C(=O)NC(=O)N1C (stereo unspecified),–,–,0.375,0.263,17.9,13.6,–,–,–
CCN1CCOc2ccc(-c3ccc(C(/C=C4\OC(=O)NC4=O)(CC)CC)c(=O)[nH]3)cc21,–,–,0.972,1.51,24.1,21,–,–,–
CCC(/C=C1\OC(=O)NC1=O)(CC)c1ccc(-c2ccc3c(F)cc(F)cc3c2)[nH]c1=O,–,290,–,–,–,–,–,–,–
CCn1ncc2cc(F)c(-c3ccc(C(/C=C4\OC(=O)NC4=O)(CC)CC)c(=O)[nH]3)cc21,–,120,–,–,–,–,–,–,–
CC(C)/C(=C1/SC(=O)NC1=O)c1ccc(-c2ccc3cccc(F)c3c2)[nH]c1=O,–,–,> 3,> 3,23.3,9.2,22.9,–,–
CCC(/C=C1\OC(=O)NC1=O)(CC)c1ccc(-c2ccc3cc(F)cc(F)c3c2)[nH]c1=O,45,28,> 3,> 3,–,–,–,–,–
CCC(/C=C1\OC(=O)NC1=O)(CC)c1ccc(-c2ccc3cccc(C(F)(F)F)c3c2)[nH]c1=O,–,–,0.353,1.09,–,–,–,–,–
CCc1cccc2ccc(-c3ccc(C(/C=C4\OC(=O)NC4=O)(CC)CC)c(=O)[nH]3)cc12,–,–,0.178,1.77,–,–,–,–,–
CC(C)/C(=C1\NC(=O)OC1=O)c1ccc(-c2ccc3cccc(F)c3c2)[nH]c1=O,–,–,> 3,> 3,–,–,–,–,–
CCn1cc2c(F)c(-c3ccc(C(/C=C4\OC(=O)NC4=O)(CC)CC)c(=O)[nH]3)ccc2n1,> 20000,> 10000,–,–,–,–,–,–,–
CC(C)C(/C=C1\SC(=O)NC1=O)c1ccc(-c2ccc3cccc(F)c3c2)[nH]c1=O (stereo unspecified),–,–,> 3,2.62,25.6,4.8,15.4,–,–
CCn1ncc2c(F)c(-c3ccc(C(/C=C4\OC(=O)NC4=O)(CC)CC)c(=O)[nH]3)ccc21,> 20000,1300,–,–,–,–,–,–,–
CC(C)C(/C=C1\NC(=O)NC1=O)c1ccc(-c2ccc3cccc(F)c3c2)[nH]c1=O (stereo unspecified),–,–,> 3,1.46,10.7,7.5,12.3,–,–
CC(C)C(CC1NC(=O)NC1=O)c1ccc(-c2ccc3cccc(F)c3c2)[nH]c1=O (stereo unspecified),–,–,1.59,0.35,12.3,13,17.1,–,–
CC(C)C(c1ccc(-c2ccc3cccc(F)c3c2)[nH]c1=O)C1NC(=O)NC1=O (stereo unspecified),–,–,0.578,0.145,10.6,5.8,–,–,–
CC(C)[C@H](C[C@H]1OC(=O)NC1=O)c1ccc(-c2ccc3cccc(F)c3c2)[nH]c1=O (relative stereo),15,6,1.68,0.95,35.4,24.4,10.3,–,–
CC(C)[C@H](C[C@H]1SC(=O)NC1=O)c1ccc(-c2ccc3cccc(F)c3c2)[nH]c1=O (relative stereo),–,–,0.67,0.143,31.2,4.9,17.6,–,–
CC(C)[C@@H](C[C@H]1SC(=O)NC1=O)c1ccc(-c2ccc3cccc(F)c3c2)[nH]c1=O (relative stereo),–,–,1.24,0.77,23.9,12.2,25.5,–,–

# Reference: ChEMBL document CHEMBL4680377, “Discovery of a Novel Series of Pyridone-Based EP3 Antagonists for the Treatment of Type 2 Diabetes” (ACS Med Chem Lett, 2021)
